Screening data (PubChem BioAssay)
Cav3 T inh: inhibitors of human Cav3.2 T-type calcium channel; Cav3.2-expressing cells, Fluo-4 calcium fluorescence FDSS; hits give low values; B-score at 10 µM; 100,000 compounds, 4% hits;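 active = single-dose well whose peak fluorescence ratio is a statistical outlier from its plate by either plate-standardised score or position-corrected B-score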
CYP2C9 activ: CYP2C9 (human) activation; AID 1024; recombinant CYP2C9, luciferin-H conversion, luminescence; hits give high values; factor 1 = untreated enzyme, 0 = blocked; activation factor at 5 µM; P11712; 96,000 compounds, 1.4% hits;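 active = activation factor of 2 or more for CYP2C9 at a 5 µM dose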;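 note: 0 = sulfaphenazole-blocked wells and 1 = vehicle-only wells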
Target sequence (P11712 whole entry, looked up): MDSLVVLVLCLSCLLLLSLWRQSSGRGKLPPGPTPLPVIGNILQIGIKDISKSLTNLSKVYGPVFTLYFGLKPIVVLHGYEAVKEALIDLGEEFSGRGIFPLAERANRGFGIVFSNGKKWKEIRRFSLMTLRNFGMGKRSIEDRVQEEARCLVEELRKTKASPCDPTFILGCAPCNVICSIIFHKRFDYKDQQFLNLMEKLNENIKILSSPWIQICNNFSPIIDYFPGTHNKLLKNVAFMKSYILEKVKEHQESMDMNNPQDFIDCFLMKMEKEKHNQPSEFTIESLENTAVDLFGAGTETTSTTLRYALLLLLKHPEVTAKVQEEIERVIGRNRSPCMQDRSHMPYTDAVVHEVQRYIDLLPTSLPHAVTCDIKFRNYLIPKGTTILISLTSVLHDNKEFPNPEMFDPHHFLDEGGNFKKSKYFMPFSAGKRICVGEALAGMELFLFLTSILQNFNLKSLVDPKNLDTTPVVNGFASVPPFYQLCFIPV
CYP2C19 act: activators of human cytochrome P450 2C19 | activation factor at 5 µM | 96,000 tested, under 10 active | P33261 | recombinant CYP2C19, luciferin-H EGE luminescence; hits give high values; 0 = fully inhibited enzyme, 1 = untreated enzyme;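 active = activation factor of at least 2 at 5 µM in the primary screen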;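 note: 0 = wells with 2.5 mM tranylcypromine and 1 = vehicle-only wells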
HIV Rev-RRE inh: disrupts HIV-1 Rev binding to RRE RNA; inhibition, % at 8 µM; P05866; 97,000 compounds, 0.79% hits; AID 704; Rev peptide-RRE RNA binding, FRET;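 active = inhibition above the screen-wide mean plus 3 SD, cut at about 35% in these data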;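 note: 0% = median DMSO wells and 100% = median Neomycin B control wells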
Target sequence (P05866 whole entry, looked up): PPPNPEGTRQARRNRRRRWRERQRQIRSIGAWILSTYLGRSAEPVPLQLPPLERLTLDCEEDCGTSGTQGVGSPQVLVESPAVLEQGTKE
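Test system: labelled RRE RNA duplex and labelled Rev peptide. Times: 5 min compound–RNA preincubation, then 15 min with peptide, 25 °C. Doses: single-dose 8 µM. Measured by: FRET, excitation 480 nm, emission 540 nm donor and 671 nm acceptor. Measure: % inhibition of FRET ratio versus controls.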
CYP2C19 inh: human CYP2C19 inhibition; P33261; AID 778; 96,000 compounds, 21% hits; CYP2C19 Supersomes, luciferin-H EGE luminescence, 30 min; inhibition, % at 5 µM;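 active = CYP2C19 inhibition above a set limit at 5 µM in the primary screen, cut at about 50% in these data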;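 note: plate controls were negative control wells for no effect and 2.5 mM tranylcypromine positive control for full effect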
CYP2C9 inh: blocks human cytochrome P450 2C9; inhibition, % at 5 µM; AID 777; CYP2C9 Supersomes, luciferin-H conversion, luminescence; P11712; 96,000 compounds, 20% hits;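 active = blocking of liver enzyme CYP2C9 beyond about 50% at 5 µM, limit read from the data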
Starred values were filed as active, the others as inactive; . = not tested or not shown. This is a sample that favours compounds with a hit; in the whole collection about 27% have one here.

SMILES	Cav3 T inh	CYP2C9 activ	CYP2C19 act	HIV Rev-RRE inh	CYP2C19 inh	CYP2C9 inh
CCCCNS(=O)(=O)c1ccc2nc(SCC(=O)N3CC(C)OC(C)C3)[nH]c2c1 (stereo not given)	0.731	0.4	0.6	2.6	42.1	55.4*
O=C(O)CN1C(=O)SC(Nc2ccccc2C(=O)O)C1=O (stereo not given)	1.44	1.1	1	8.0	0.9	-9.2
O=C(CN1CCCCC1)Nc1ccc(F)c(Cl)c1	0.247	0.9	0.2	.	80.9*	7.7
Cc1ccc2c(c1)C1CN(C)CCC1N2CC(=O)N(C)c1ccccc1 (stereo not given)	0.0392	0.9	1	.	2.6	5.7
Nc1nnc(SCC(=O)NC23CC4CC(CC(C4)C2)C3)s1	-0.956	0.9	0.8	1.3	16.5	8.9
CC(=O)c1sc2nc(-c3cccs3)ccc2c1N	-1.81	0.8	0.9	31.5	5.4	15.1
O=C(c1ccc(Cl)cc1)N1CCCC(c2ccccc2)=N1	-1.83	0.8	0.7	10.9	29.3	19.8
CCOC(=O)N1CCN(S(=O)(=O)c2ccc(OC)c(Cl)c2Cl)CC1	-0.773	1.9	0	15.9	99.1*	-93.5
COc1cccc(-c2nn(C)c3sc(C(=O)N4CCN(c5ccccn5)CC4)cc23)c1	-1.53	0.2	0.6	.	42.5	80.2*
CC1CCc2cc(F)ccc2N1C(=O)c1cnc2sccn2c1=O (stereo not given)	0.45	1	1	0.0	-2.3	-3.3
Cc1ccccc1Nc1nc(N)nc(CN2C(=O)NC3(CCCCC3C)C2=O)n1 (stereo not given)	1.05	1.1	0.9	.	7.9	-7.9
O=C(CN(Cc1ccco1)C(=O)c1cccc(Cl)c1)Nc1c(Cl)cc(Cl)cc1Cl	-4.49*	0.4	0.5	-0.4	50.8*	62.4*
O=C1Nc2ccc(F)cc2C12SCCS2	.	2.3*	0.6	5.0	43.0	-126.6
Cc1cccc(NS(=O)(=O)c2cccs2)n1	-0.0159	1.1	1.1	5.7	-8.3	-8.7
O=C(CN1CCCCC1)Nc1ccc(S(=O)(=O)N2CCOCC2)cc1	2.36	1	1	2.4	-3.4	-2.4
CCCc1cc2c(cc1NS(=O)(=O)c1ccc(CCNC(C)=O)cc1)OCO2	0.0459	0.6	0.2	-1.8	77.5*	39.7
CC(C)(C)OC(=O)NCCCC1=CC2=CC(=O)C(C)(OC(=O)C3CCCC3)C(=O)C2=CO1 (stereo not given)	-0.106	.	.	.	.	.
O=S(=O)(/C=C/c1ccccc1)N1CCN(c2ccccc2)CC1	0.593	1.1	0.7	1.5	29.5	-13.3
O=C(NCc1cccs1)C1CCN(c2nc3ccccc3o2)CC1	.	0.7	0.9	6.9	9.3	25.5
C=CCNC(=O)CSc1nc2cc(C(=O)OCC)ccc2n1CC	0.00729	0.3	0	3.3	95.8*	75.0*
COCCn1c(SCC(=O)Nc2ncc(C)s2)nc2sc3c(c2c1=O)CCC3	-2.51	0.5	0.8	10.5	18.3	51.9*
COc1ccc(NC(=O)CCNS(=O)(=O)c2ccc3c(c2)CCC(=O)N3)cc1	0.439	0.6	0.7	-3.7	30.1	41.2
COC(=O)c1ccc(NC(=O)CSc2nccn2CCc2ccccc2)cc1	-1.31	0.5	0.2	7.5	75.8*	50.1*
CCOC(=O)c1c(N)sc(C(O)(C(F)(F)F)C(F)(F)F)c1-c1ccc(F)cc1	-4.88*	0.3	0.7	17.5	32.1	74.8*
O=c1cccccc1NCc1ccccc1	-1.52	0.8	0.9	11.3	10.8	16.0
SMILES	Cav3 T inh	CYP2C9 activ	CYP2C19 act	HIV Rev-RRE inh	CYP2C19 inh	CYP2C9 inh
Cn1cccc1Cc1nnc(SCC(=O)NCc2ccccc2)n1-c1ccc(F)cc1	-0.936	1	1.1	0.2	-14.3	1.4
Cc1ccc2[nH]c3c(=O)n(Cc4ccncc4)cnc3c2c1	-0.13	0.4	0.5	5.5	49.9	63.4*
CCc1nnc(NC(=O)C(C)C)s1	-0.00594	1.1	1.1	7.1	-14.8	-10.6
COc1ccc(CCNC(=O)C(=O)NCc2ccc(C)cc2)cc1OC	-0.0636	1.1	0.9	1.7	12.2	-5.1
CSc1ccccc1NC(=O)c1cc(C)on1	0.0242	2.4*	0.8	5.5	18.1	-142.7
O=C(CCn1c(SCC(=O)NCc2ccco2)nc2ccccc2c1=O)NCCc1ccccc1	-0.183	0.1	0.2	0.7	77.1*	85.3*
CC(C)Cc1cc(C(=O)Nc2ccc(F)cc2F)no1	-0.332	1.8	0.8	.	19.9	-75.6
COc1ccc(NC(=S)NCCCn2ccnc2)cc1	-0.00948	.	.	4.3	.	.
CC(C)N(Cc1nc2ccccc2[nH]1)C(C)C	0.174	0.9	1	.	1.2	5.9
O=C(Nc1ccccc1)C1CCN(C(=O)c2ccccc2)CC1	0.173	0.6	0.8	9.0	22.9	35.1
O=C1OCCC1S(=O)(=O)c1ccc2ccccc2c1 (stereo not given)	0.356	5*	0.7	3.4	31.5	-402.2
COc1cc(C)ccc1OCCCOc1cc(C)ccc1Cl	-0.908	.	.	16.1	.	.
CCOC(=O)c1ccc(NC(=O)CSc2nnc(CNc3ccc(C)cc3)n2C)cc1	-0.956	.	.	4.5	.	.
Cc1ccc(-c2nnn(CC(=O)N(Cc3ccccc3)C(C(=O)NC3CCCC3)c3ccncc3)n2)o1 (stereo not given)	-0.0185	0.4	0.5	2.0	45.2	55.4*
CSc1nc(N(C)NC(=O)c2ccccc2)c2ccccc2n1	-2.64	0.3	0.1	-0.7	88.0*	65.0*
CCCc1[nH]nc2c1C(c1cc(OC)ccc1F)C(C#N)=C(N)O2 (stereo not given)	-0.903	0.1	0.2	4.4	81.0*	88.5*
CN(C)/C=C(/C#N)C(=O)c1cccc(Oc2ccc(C(C)(C)C)cc2)c1	-1.26	0.5	0.2	-0.2	77.5*	49.8
CC1(C)CC2CC(C)(CN2C(=O)CN2C(=O)c3ccccc3C2=O)C1 (stereo not given)	0.534	1.2	1.1	-4.0	-6.4	-18.6
CCCCn1nnnc1SCC(=O)NCc1ccccc1	0.519	0.9	0.6	0.2	42.5	13.0
CCc1ccccc1NS(=O)(=O)c1cc(C)ccc1OC	-2.28	0.5	0.2	1.6	84.2*	54.0*
O=c1c2c([nH]c3ccccc13)CCCC2	0.927	2.4*	1	3.5	3.7	-138.7
Cc1cc(C)c(S(=O)(=O)Nc2ccc(O)cc2)c(C)c1	-3.68	0.9	0.3	5.1	71.2*	8.6
CCN(C(=O)CSc1nc2cc(C(=O)OC)ccc2c(=O)n1Cc1ccco1)c1cccc(C)c1	-4.29*	0.1	0.4	-4.5	64.2*	91.6*
O=C(Oc1ccc(-c2nnco2)cc1)N(c1ccccc1)c1ccccc1	-1.94	0.6	0.3	10.9	69.2*	39.0
Cc1ccc(S(=O)(=O)NCC(=O)N(CC(=O)NC2CCCC2)c2ccc3c(c2)OCCO3)cc1	.	0.4	0.5	2.2	48.2	61.2*
